{
  "source": "ChEMBL document CHEMBL5143728",
  "about": "“Next-Generation Diprovocims with Potent Human and Murine TLR1/TLR2 Agonist Activity That Activate the Innate and Adaptive Immune Response” (J Med Chem, 2022)",
  "key": {"[1]": {"test_system": "Mus musculus", "test": "Immuno-adjuvant activity in C57BL/6J mouse assessed as increase in level of OVA specific Goat Anti-Mouse IgG-HRP antibody at 10 mg/kg, IM co-treated with ovalbumin at 5 mg/kg incubated for 1 hrs measured on day 14 by ELISA", "type": "functional, organism-based", "procedure,_shortened": "(§1)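 Female 8-week C57BL/6J mice (ca. 20 g) given i.m. 200 μg (10 mg/kg) agonist mixed with 100 μg OVA (5 mg/kg, low endotoxin) in DMSO:Tween 80:saline 1:1:8 on day 0. Controls received vehicle or OVA alone; 5–8 mice/group. Serum OVA-specific IgG, IgG1 and IgG2b measured by ELISA on day 14. Mean ± SD; one-way ANOVA with Tukey test.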"}, "[2]": {"target": "T1, Toll-like receptor 1/2 (Homo sapiens, UniProt O60603+Q15399)", "T1 sequence (O60603 whole entry)": "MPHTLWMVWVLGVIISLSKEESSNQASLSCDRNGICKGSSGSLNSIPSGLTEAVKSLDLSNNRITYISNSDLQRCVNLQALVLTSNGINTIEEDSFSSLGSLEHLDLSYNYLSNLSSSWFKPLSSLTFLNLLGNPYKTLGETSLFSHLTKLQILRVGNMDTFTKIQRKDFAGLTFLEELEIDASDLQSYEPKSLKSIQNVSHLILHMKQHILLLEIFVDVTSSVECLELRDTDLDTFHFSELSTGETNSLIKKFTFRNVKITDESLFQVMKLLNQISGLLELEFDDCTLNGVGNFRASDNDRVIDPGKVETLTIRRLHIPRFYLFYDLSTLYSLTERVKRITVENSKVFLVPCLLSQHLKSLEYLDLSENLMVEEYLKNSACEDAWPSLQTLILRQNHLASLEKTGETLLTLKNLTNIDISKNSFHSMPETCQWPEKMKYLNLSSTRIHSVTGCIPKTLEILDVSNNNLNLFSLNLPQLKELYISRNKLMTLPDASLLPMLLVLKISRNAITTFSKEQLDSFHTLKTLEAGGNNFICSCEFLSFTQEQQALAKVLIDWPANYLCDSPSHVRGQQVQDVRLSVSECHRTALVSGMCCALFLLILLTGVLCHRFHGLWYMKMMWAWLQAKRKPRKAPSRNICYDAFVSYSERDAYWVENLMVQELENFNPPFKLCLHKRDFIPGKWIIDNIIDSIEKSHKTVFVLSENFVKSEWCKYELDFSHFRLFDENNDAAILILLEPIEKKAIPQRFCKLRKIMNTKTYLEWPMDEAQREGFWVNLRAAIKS", "T1 sequence (Q15399 whole entry)": "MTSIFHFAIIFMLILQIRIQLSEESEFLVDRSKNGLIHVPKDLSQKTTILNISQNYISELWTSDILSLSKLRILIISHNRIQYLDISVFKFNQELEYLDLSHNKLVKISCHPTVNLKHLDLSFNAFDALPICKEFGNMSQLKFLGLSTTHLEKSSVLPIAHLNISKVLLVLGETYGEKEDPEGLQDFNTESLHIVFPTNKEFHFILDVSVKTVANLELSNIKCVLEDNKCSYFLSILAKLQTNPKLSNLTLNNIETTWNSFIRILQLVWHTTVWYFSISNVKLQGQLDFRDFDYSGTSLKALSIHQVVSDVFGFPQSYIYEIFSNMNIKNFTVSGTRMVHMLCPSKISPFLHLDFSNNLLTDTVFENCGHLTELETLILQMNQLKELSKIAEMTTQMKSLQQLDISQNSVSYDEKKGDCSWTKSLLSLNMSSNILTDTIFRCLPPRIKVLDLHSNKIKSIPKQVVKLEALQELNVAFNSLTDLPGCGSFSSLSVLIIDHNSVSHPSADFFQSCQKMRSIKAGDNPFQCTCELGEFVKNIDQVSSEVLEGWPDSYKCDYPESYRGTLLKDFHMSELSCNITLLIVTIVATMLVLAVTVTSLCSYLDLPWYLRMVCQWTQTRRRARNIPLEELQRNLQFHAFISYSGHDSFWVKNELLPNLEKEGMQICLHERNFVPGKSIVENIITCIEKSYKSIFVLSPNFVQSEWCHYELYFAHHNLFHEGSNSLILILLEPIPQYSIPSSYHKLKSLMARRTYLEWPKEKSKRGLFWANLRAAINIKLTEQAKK", "test": "Agonist activity at TLR1/TLR2 in human THP-1 derived macrophages assessed as stimulation of TNF alpha release measured for 4 hrs by ELISA based assay", "type": "cell-based", "procedure,_shortened": "(§2)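 THP-1 cells differentiated with 100 nM PMA in RPMI/10% FBS for 24 h, washed, then rested 24 h in fresh medium. Seeded at 0.5 × 10⁵ cells/well and exposed to graded compound concentrations for 4 h, with final DMSO held at 0.1%. LPS served as positive control and DMSO as negative control. Supernatant human TNF-α was read by ELISA. EC50 from duplicate means.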"}, "[3]": {"test_system": "Mus musculus", "test": "Immuno-adjuvant activity in C57BL/6J mouse assessed as increase in level of OVA specific Goat Anti-Mouse IgG2b-HRP antibody at 10 mg/kg, IM co-treated with ovalbumin at 5 mg/kg incubated for 1 hrs measured on day 14 by ELISA", "type": "functional, organism-based", "procedure,_shortened": "as §1"}, "[4]": {"target": "T1, Toll-like receptor 1/2", "test": "Agonist activity at TLR1/TLR2 in human THP-1 derived macrophages assessed as stimulation of TNF alpha release measured for 4 hrs by ELISA based assay relative to diprovocim-1", "type": "cell-based", "design": "Activity: concentration or dose not given beside the values", "conditions": "filed as agonist", "procedure,_shortened": "as §2"}, "[5]": {"test_system": "Splenocyte", "test": "In vivo cytotoxicity against C57BL/6 mouse-derived splenocytes loaded with SIINFEKL peptide allografted in immunized C57BL/6J mouse at 10 mg/kg, IM on day 0 and day 28 followed by spleenocytes injection on day 7 and day 35 and measured on day 9 and 37 by flow cytometry", "type": "functional, organism-based"}, "[6]": {"test_system": "Mus musculus", "test": "Immuno-adjuvant activity in C57BL/6J mouse assessed as increase in level of OVA specific Goat Anti-Mouse IgG1-HRP antibody at 10 mg/kg, IM co-treated with ovalbumin at 5 mg/kg incubated for 1 hrs measured on day 14 by ELISA", "type": "functional, organism-based", "procedure,_shortened": "as §1"}, "[7]": {"target": "Toll-like receptor 1/2 (Mus musculus, UniProt Q9EPQ1+Q9QUN7)", "sequence (Q9QUN7 whole entry)": "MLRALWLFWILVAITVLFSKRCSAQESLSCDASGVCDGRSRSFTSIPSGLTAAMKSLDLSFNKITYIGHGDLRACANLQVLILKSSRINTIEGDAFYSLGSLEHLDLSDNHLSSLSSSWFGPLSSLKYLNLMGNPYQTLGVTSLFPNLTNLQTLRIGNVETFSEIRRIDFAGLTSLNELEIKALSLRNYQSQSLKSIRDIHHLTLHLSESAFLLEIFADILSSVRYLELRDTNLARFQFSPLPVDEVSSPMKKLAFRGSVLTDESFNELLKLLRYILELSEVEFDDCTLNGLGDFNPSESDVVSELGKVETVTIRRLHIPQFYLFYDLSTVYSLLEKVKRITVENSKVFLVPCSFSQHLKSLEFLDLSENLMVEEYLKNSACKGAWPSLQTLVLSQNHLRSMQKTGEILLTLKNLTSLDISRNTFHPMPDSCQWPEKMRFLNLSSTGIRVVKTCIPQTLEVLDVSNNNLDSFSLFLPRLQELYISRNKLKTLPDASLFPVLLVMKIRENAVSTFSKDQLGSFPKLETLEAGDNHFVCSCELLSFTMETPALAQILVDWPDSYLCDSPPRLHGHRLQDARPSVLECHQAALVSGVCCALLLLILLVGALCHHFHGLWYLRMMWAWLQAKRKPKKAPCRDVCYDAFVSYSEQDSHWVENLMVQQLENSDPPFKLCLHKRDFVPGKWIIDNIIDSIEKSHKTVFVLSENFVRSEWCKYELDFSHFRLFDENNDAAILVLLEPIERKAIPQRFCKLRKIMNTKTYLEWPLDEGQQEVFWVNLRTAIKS", "sequence (Q9EPQ1 whole entry)": "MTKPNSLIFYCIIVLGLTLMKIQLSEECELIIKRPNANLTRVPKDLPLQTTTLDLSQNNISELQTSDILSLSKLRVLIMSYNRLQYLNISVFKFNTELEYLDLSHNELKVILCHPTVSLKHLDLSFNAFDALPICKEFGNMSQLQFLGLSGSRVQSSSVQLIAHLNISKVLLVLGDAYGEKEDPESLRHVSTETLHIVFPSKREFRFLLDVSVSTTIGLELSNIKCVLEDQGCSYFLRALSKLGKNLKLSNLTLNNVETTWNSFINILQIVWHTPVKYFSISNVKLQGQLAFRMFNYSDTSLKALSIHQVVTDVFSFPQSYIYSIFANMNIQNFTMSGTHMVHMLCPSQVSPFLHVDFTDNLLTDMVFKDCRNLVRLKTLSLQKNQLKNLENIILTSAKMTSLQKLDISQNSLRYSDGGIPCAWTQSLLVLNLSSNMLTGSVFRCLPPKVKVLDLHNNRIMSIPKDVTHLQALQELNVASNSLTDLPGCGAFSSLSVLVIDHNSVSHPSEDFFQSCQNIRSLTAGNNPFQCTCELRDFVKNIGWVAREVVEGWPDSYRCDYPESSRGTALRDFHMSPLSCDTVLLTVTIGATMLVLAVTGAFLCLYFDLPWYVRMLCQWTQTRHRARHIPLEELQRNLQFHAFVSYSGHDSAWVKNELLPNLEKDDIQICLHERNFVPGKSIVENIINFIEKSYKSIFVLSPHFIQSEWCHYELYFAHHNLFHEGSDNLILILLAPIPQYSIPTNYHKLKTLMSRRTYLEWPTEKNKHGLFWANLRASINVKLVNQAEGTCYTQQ", "test": "Agonist activity at TLR1/TLR2 in wild type C57BL/6J mouse macrophages assessed as stimulation of TNF alpha release measured for 4 hrs by ELISA based assay", "type": "cell-based, Macrophage", "procedure,_shortened": "(§3)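 Thioglycolate-elicited peritoneal macrophages from wild type C57BL/6J mice, harvested by PBS lavage 4 d after i.p. 4% thioglycolate. Cultured in DMEM/10% FBS at 37 °C, 5% CO2, seeded at 1 × 10⁵ cells/well and exposed to graded compound concentrations for 4 h, with final DMSO ≤0.5% held constant. LPS served as positive control. Supernatant mouse TNF-α was read by ELISA. EC50 from duplicate means.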"}, "[8]": {"target": "Toll-like receptor 1/2 (Mus musculus) (UniProt Q9QUN7+Q9EPQ1)", "test": "Agonist activity at TLR1/TLR2 in wild type C57BL/6J mouse macrophages assessed as stimulation of TNF alpha release measured for 4 hrs by ELISA based assay relative to diprovocim-1", "type": "cell-based", "design": "Activity: concentration or dose not given beside the values", "conditions": "Macrophage, filed as agonist", "procedure,_shortened": "as §3"}, "[9]": {"test_system": "Peritoneal macrophage", "test": "Stimulation of TNF alpha release in TLR4- deficient mutant C3H/HeJ mouse peritoneal macrophage at 500 nM", "type": "functional, cell-based", "procedure,_shortened": "(§4)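 Peritoneal macrophages from Tlr4-WT C3H/HeOuJ mice or Tlr4 P712H-mutant C3H/HeJ mice, stimulated with agonist at 500 nM. Released TNF-α measured. LPS run as positive control.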"}, "[10]": {"test_system": "Peritoneal macrophage", "test": "Stimulation of TNF alpha release in TLR4-sufficient wild type C3H/HeOuJ mouse peritoneal macrophage at 500 nM", "type": "functional, cell-based", "procedure,_shortened": "as §4"}},
  "note": "Activity calls are given as the source filed them. The calls are words filed in the database; no cut-off is given here.",
  "data": [
    {"smiles": "CC(C)(C)OC(=O)NCC(=O)OCCCCCCCCCCCCNC(=O)[C@@H]1CN(C(=O)c2ccc(C(=O)N3C[C@@H](C(=O)N[C@H]4C[C@@H]4c4ccccc4)[C@H](C(=O)N[C@H]4C[C@@H]4c4ccccc4)C3)cc2)C[C@H]1C(=O)N[C@H]1C[C@@H]1c1ccccc1", "values": [
      {"measurement": "Activity", "setting": "[1]", "value": "Active"},
      {"measurement": "EC50", "setting": "[2]", "value": 0.14, "unit": "nM"},
      {"measurement": "Activity", "setting": "[3]", "value": "Active"},
      {"measurement": "Activity", "setting": "[4]", "value": 100, "unit": "%"},
      {"measurement": "Activity", "setting": "[5]", "value": "Active"},
      {"measurement": "Activity", "setting": "[6]", "value": "Active"},
      {"measurement": "EC50", "setting": "[7]", "value": 0.75, "unit": "nM"},
      {"measurement": "Activity", "setting": "[8]", "value": 550, "unit": "%"}
    ]},
    {"smiles": "O=C(N[C@H]1C[C@@H]1c1ccccc1)[C@@H]1CN(C(=O)c2ccc(C(=O)N3C[C@@H](C(=O)N[C@H]4C[C@@H]4c4ccccc4)[C@H](C(=O)N[C@H]4C[C@@H]4c4ccccc4)C3)cc2)C[C@H]1C(=O)N[C@H]1C[C@@H]1c1ccccc1", "values": [
      {"measurement": "Activity", "setting": "[1]", "value": "Active"},
      {"measurement": "Activity", "setting": "[3]", "value": "Active"},
      {"measurement": "Activity", "setting": "[9]", "value": "Active"},
      {"measurement": "Activity", "setting": "[5]", "value": "Active"},
      {"measurement": "Activity", "setting": "[6]", "value": "Active"},
      {"measurement": "Activity", "setting": "[10]", "value": "Active"}
    ]}
  ]
}
